According to ChEMBL document CHEMBL4393708, “Pyridinylimidazoles as dual glycogen synthase kinase 3β/p38α mitogen-activated protein kinase inhibitors” (Eur J Med Chem, 2019):

How the values were obtained:
[1] = biological target: T1, Glycogen synthase kinase-3 beta (Homo sapiens, UniProt P49841); test: Competitive inhibition of human recombinant full length GSK3beta using YRRAAVPPSPSLSRHSSPHQ(pS)EDEEE as substrate preincubated with enzyme for 10 mins followed by substrate and 25 uM ATP addition measured after 60 mins by ADP-Glo luminescence assay
Procedure, shortened: (§1)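 Compounds in serial dilutions were preincubated with kinase for 10 min at rt. Substrate/ATP was then added and the reaction ran 60 min at rt. ADP-Glo reagent 60 min, detection reagent 30 min, then luminescence read (500 ms integration).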

[2] = biological target: Glycogen synthase kinase-3 alpha (Homo sapiens, UniProt P49840); test: Inhibition of human recombinant full length GSK3alpha using YRRAAVPPSPSLSRHSSPHQ(pS)EDEEE as substrate preincubated with enzyme for 10 mins followed by substrate and 25 uM ATP addition measured after 60 mins by ADP-Glo luminescence assay
Procedure, shortened: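 Recombinant human GSK3α at 0.50 ng/µL, 25 µM ATP, 0.2 µg/µL substrate G50-58, serial compound dilutions. Kinase was preincubated with compound 10 min at rt, then run 60 min at rt after substrate/ATP addition. ADP-Glo reagent 60 min, detection reagent 30 min, luminescence read. Uninhibited-kinase and ATP/substrate-only controls were included.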

[3] = biological target: T1, Glycogen synthase kinase-3 beta; test: Competitive inhibition of human recombinant full length GSK3beta using YRRAAVPPSPSLSRHSSPHQ(pS)EDEEE as substrate preincubated with enzyme for 10 mins followed by substrate and 100 uM ATP addition measured after 60 mins by ADP-Glo luminescence assay
Procedure, shortened: as §1, with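 “Recombinant human GSK3β at 0.58 ng/µL with 0.2 µg/µL substrate G50-58; ATP at 25 µM, 100 µM or 500 µM, each as its line states. Compounds” for “Compounds”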

[4] = biological target: T1, Glycogen synthase kinase-3 beta; test: Competitive inhibition of human recombinant full length GSK3beta using YRRAAVPPSPSLSRHSSPHQ(pS)EDEEE as substrate preincubated with enzyme for 10 mins followed by substrate and 500 uM ATP addition measured after 60 mins by ADP-Glo luminescence assay
Procedure, shortened: as §1, with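 “Recombinant human GSK3β at 0.58 ng/µL with 0.2 µg/µL substrate G50-58; ATP at 25 µM, 100 µM or 500 µM, each as its line states. Compounds” for “Compounds”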

[5] = Metabolic stability in human liver microsomes assessed as parent compound remaining after 240 mins by LC-MS analysis relative to control; assay type: ADME, Microsome; conditions: read-out: Stability
[6] = Drug uptake in RjOrl:Swiss CD-1 mouse brain at 10 mg/kg, iv administered as single dose measured after 2 hrs by LC-MS analysis; assay type: ADME, organism-based; conditions: read-out: Drug uptake
Procedure, shortened: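 Adult male RjOrl:Swiss CD-1 mice got one intravenous dose of 10 mg/kg. Plasma was sampled at 10, 30 and 120 min. After the last sample the mice were sacrificed and brains dissected. Blood and brain samples were prepared and analysed by LC-MS for parent and sulfoxide metabolite; brain levels reported as ng/g.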

CYP1A2 = CYP1A2 (Homo sapiens, UniProt P05177); test: Inhibition of human recombinant CYP1A2 expressed in baculovirus infected insect cells using 3-cyano-7-ethoxycoumarin as substrate at 10 uM in presence of NADPH by fluorimetric analysis relative to control; assay type: ADME; conditions: probe 3-cyano-7-ethoxycoumarin
Cytochrome P450 2C19 = Cytochrome P450 2C19 (Homo sapiens, UniProt P33261); test: Inhibition of human recombinant CYP2C19 expressed in baculovirus infected insect cells using EOMCC as substrate in presence of NADPH by fluorimetric analysis relative to control; assay type: ADME; conditions: recombinant enzyme
hERG (KCNH2) = hERG (KCNH2) (Homo sapiens, UniProt Q12809); test: Inhibition of tracer Red binding to human ERG expressed in membranes at 10 uM after 4 hrs by fluorescence polarization assay relative to control; conditions: membranes expressing human ERG, probe tracer Red
[7] = biological target: Tyrosine-protein kinase ABL1 (Homo sapiens) (UniProt P00519); test: Inhibition of recombinant human ABL1 at 1 uM using Ulight-TK peptide as substrate measured after 30 mins in presence of ATP by LANCE assay relative to control
[8] = biological target: RAC-alpha serine/threonine-protein kinase (Homo sapiens) (UniProt P31749); test: Inhibition of recombinant human AKT1 at 1 uM using CREBtide as substrate measured after 60 mins in presence of ATP by LANCE assay relative to control
[9] = biological target: Ephrin type-A receptor 3 (Homo sapiens) (UniProt P29320); test: Inhibition of human recombinant EPHA3 at 1 uM using Ulight-TK peptide as substrate measured after 60 mins in presence of ATP by LANCE assay relative to control
Procedure, shortened: (§2)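 Kinase panel run by an outside provider (Eurofins Cerep) in a LANCE assay, single test concentration of 1 µM, results as percent inhibition.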

[10] = biological target: Ephrin type-B receptor 4 (Homo sapiens) (UniProt P54760); test: Inhibition of human recombinant EPHB4 at 1 uM using Ulight-TK peptide as substrate measured after 90 mins in presence of ATP by LANCE assay relative to control; procedure, shortened: as §2
[11] = biological target: Mitogen-activated protein kinase 1 (Homo sapiens) (UniProt P28482); test: Inhibition of human recombinant ERK2 at 1 uM using Ulight-CFFKNIVTPRTPPPSQGK-amide as substrate measured after 15 mins in presence of ATP by LANCE assay relative to control; procedure, shortened: as §2
[12] = biological target: Fibroblast growth factor receptor 1 (Homo sapiens) (UniProt P11362); test: Inhibition of human recombinant FGFR at 1 uM using Ulight-CAGAGAIETDKEYYTVKD as substrate measured after 60 mins in presence of ATP by LANCE assay relative to control; procedure, shortened: as §2
[13] = biological target: Fibroblast growth factor receptor 3 (Homo sapiens) (UniProt P22607); test: Inhibition of human recombinant FGFR3 at 1 uM using Ulight-CAGAGAIETDKEYYTVKD as substrate measured after 90 mins in presence of ATP by LANCE assay relative to control; procedure, shortened: as §2
[14] = biological target: Interleukin-1 receptor-associated kinase 4 (Homo sapiens) (UniProt Q9NWZ3); test: Inhibition of human recombinant IRAK4 at 1 uM using Ulight-FLGFTYVAP as substrate measured after 90 mins in presence of ATP by LANCE assay relative to control; procedure, shortened: as §2
[15] = biological target: Vascular endothelial growth factor receptor 2 (Homo sapiens) (UniProt P35968); test: Inhibition of human recombinant KDR at 1 uM using Ulight-CAGAGAIETDKEYYTVKD as substrate measured after 60 mins in presence of ATP by LANCE assay relative to control; procedure, shortened: as §2
[16] = biological target: MAP kinase-activated protein kinase 2 (Homo sapiens) (UniProt P49137); test: Inhibition of human recombinant MAPKAPK2 at 1 uM using CREBtide as substrate measured after 15 mins in presence of ATP by LANCE assay relative to control; procedure, shortened: as §2
[17] = biological target: Protein kinase C beta type (Homo sapiens) (UniProt P05771); test: Inhibition of human recombinant PKCbeta at 1 uM using CREBtide as substrate measured after 15 mins in presence of ATP by LANCE assay relative to control; procedure, shortened: as §2
[18] = biological target: Rho-associated protein kinase 1 (Homo sapiens) (UniProt Q13464); test: Inhibition of human recombinant ROCK1 at 1 uM using Ulight-RRRSLLE as substrate measured after 20 mins in presence of ATP by LANCE assay relative to control; procedure, shortened: as §2

T1 sequence (P49841 whole entry): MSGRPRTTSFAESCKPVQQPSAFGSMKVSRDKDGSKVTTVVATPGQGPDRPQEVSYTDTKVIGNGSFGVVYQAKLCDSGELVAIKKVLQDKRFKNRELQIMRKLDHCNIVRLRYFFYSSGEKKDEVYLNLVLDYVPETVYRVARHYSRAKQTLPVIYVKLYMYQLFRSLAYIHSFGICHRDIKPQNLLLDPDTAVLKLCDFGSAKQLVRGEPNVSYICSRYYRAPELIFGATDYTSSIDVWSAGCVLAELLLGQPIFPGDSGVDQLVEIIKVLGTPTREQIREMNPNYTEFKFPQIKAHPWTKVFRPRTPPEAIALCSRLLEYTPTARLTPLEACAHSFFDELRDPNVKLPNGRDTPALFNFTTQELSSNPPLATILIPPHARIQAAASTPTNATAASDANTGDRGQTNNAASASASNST
Chain of MAP kinase-activated protein kinase 2 (Homo sapiens) (P49137 whole entry, looked up): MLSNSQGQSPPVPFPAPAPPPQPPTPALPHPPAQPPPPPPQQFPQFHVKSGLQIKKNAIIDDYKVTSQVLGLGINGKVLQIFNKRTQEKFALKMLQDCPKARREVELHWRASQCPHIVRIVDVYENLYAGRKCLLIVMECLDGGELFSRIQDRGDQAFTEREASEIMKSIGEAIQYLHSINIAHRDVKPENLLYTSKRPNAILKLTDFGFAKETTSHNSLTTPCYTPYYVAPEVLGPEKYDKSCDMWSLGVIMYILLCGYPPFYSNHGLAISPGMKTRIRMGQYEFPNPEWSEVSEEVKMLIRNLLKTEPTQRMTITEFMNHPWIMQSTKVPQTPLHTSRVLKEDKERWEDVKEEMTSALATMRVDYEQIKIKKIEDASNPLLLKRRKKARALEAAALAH
Chain of Glycogen synthase kinase-3 alpha (P49840 whole entry): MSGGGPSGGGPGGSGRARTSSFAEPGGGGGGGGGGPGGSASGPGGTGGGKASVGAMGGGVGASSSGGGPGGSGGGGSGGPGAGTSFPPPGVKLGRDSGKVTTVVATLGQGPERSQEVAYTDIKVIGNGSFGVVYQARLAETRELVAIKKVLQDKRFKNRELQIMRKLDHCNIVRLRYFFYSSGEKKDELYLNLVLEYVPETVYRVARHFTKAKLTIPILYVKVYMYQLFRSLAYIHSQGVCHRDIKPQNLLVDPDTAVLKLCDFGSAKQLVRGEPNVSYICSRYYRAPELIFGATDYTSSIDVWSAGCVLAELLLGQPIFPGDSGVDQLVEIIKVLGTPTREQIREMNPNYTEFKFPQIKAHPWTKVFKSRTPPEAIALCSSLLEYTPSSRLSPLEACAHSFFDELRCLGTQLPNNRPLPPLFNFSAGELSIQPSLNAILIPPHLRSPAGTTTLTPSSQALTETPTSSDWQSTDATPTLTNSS
Chain of Interleukin-1 receptor-associated kinase 4 (Homo sapiens) (Q9NWZ3 whole entry): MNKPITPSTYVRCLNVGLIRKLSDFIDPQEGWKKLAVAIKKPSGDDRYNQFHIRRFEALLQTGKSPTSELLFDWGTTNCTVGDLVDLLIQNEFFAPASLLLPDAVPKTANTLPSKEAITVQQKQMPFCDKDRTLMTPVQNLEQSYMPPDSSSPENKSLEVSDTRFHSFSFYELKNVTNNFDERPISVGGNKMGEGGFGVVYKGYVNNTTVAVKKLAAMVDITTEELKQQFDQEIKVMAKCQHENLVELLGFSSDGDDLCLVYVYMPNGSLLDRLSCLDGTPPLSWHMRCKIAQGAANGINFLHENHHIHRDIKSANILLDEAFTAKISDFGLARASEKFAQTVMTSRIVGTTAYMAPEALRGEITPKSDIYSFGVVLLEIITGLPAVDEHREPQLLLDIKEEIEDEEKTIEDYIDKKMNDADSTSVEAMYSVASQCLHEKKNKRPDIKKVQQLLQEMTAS
Chain of Protein kinase C beta type (Homo sapiens) (P05771 2-671 limits assumed): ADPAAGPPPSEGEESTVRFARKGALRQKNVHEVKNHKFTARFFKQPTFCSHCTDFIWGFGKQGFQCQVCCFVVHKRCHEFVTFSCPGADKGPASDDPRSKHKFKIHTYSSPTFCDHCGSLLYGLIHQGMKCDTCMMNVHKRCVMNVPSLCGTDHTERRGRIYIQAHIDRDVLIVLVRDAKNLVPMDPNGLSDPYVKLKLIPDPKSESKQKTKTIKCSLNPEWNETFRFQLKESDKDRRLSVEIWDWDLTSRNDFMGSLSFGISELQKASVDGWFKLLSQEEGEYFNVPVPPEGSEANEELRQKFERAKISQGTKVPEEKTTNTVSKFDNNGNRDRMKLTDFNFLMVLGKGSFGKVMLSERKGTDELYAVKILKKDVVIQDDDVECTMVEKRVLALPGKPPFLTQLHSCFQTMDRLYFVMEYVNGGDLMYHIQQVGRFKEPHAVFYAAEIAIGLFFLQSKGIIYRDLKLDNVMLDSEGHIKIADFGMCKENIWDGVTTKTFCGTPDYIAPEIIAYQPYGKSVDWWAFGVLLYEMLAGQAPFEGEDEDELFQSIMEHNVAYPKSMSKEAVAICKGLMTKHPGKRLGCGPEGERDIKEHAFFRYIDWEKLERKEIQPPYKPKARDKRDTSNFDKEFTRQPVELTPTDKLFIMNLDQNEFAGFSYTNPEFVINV
Chain of Tyrosine-protein kinase ABL1 (Homo sapiens) (P00519 whole entry): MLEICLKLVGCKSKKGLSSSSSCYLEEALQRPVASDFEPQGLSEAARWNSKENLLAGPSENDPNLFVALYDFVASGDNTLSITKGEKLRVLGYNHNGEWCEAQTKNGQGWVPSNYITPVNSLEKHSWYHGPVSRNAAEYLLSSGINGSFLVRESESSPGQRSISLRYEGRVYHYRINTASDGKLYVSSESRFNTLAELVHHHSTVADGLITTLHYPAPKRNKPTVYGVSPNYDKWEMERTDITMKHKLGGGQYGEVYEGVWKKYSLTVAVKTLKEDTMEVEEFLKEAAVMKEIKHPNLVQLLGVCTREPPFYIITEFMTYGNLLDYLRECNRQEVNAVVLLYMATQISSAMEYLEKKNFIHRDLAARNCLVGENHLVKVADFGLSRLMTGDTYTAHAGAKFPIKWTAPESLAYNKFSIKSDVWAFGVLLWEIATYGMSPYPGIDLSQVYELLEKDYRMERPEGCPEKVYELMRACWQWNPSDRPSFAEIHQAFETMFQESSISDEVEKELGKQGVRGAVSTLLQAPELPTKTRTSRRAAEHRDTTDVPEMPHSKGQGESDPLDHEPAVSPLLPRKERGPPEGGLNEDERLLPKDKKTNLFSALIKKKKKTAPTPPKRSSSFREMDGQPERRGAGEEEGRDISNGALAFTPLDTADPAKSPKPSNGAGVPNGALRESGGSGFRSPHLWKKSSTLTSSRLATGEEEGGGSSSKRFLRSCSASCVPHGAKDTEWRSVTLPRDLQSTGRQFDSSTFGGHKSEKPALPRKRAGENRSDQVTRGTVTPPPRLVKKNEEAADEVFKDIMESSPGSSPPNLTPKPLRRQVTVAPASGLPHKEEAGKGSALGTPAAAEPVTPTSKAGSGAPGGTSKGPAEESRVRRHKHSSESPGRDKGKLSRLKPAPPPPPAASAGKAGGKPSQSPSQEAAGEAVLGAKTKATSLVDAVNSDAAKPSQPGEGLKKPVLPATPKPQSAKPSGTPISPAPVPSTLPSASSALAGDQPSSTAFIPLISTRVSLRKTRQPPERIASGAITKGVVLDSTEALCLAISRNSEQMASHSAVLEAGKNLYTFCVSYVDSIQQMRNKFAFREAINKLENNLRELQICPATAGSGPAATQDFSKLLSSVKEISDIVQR
Chain of Mitogen-activated protein kinase 1 (Homo sapiens) (P28482 whole entry): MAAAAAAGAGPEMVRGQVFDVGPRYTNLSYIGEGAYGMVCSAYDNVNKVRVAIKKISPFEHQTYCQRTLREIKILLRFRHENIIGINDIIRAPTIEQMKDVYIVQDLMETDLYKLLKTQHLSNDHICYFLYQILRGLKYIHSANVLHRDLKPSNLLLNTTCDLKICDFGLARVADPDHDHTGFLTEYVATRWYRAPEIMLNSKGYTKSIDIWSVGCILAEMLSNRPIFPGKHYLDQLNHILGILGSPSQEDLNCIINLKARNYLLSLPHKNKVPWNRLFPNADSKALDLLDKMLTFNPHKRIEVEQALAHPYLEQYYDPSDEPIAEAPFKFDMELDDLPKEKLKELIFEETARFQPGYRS
Chain of Ephrin type-A receptor 3 (Homo sapiens) (P29320 whole entry): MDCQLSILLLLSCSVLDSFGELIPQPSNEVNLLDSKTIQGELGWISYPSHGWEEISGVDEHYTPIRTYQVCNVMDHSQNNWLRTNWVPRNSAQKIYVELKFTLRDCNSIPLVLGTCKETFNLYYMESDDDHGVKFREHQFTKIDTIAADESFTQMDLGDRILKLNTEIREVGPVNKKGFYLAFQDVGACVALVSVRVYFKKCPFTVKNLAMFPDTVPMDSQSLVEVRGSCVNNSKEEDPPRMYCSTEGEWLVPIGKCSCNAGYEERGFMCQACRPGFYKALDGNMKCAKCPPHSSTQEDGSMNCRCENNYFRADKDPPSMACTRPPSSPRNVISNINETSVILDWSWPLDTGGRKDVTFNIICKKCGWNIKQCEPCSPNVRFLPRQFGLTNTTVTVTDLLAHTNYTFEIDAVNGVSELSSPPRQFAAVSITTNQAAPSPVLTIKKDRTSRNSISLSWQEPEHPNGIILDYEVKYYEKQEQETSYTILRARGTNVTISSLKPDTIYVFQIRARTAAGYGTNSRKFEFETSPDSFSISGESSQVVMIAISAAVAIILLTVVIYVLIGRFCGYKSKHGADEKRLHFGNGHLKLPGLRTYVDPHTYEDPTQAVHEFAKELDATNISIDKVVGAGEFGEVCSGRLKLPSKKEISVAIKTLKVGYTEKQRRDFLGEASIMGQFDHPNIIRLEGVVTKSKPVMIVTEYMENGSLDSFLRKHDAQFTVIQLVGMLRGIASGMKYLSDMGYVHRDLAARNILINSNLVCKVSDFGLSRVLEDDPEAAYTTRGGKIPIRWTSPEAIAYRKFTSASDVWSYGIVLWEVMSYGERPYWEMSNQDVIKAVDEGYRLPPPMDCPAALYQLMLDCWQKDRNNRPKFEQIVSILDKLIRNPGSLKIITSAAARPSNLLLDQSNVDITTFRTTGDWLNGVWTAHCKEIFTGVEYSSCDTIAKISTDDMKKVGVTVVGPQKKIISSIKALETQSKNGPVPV

Which IC50 [1] does the source give for `CCc1nc(-c2ccc(F)cc2)c(-c2ccnc(NC(=O)C3CC3)c2)[nH]1` here?
The IC50 was 35 to 45.6 nM.

And the IC50 [2]?
Its IC50 is 301 nM.

What about the IC50 [3] of the same compound?
Its IC50 is 108 nM.

And the IC50 [4]?
Its IC50 is 492 nM.

And the remaining at 4 h [5]?
The remaining at 4 h was 98.3%.

What about the concentration at 2 h [6] of the same compound?
The concentration at 2 h was 13.3 ng/g.

What about the inhibition at 10 µM (CYP1A2) of the same compound?
The inhibition at 10 µM was 83.6%.

And the “inhibition (INH)” value (Cytochrome P450 2C19)?
Its value is 81.7%.

What about the inhibition at 4 h, 10 µM (hERG (KCNH2)) of the same compound?
Its inhibition at 4 h, 10 µM is 43.3%.

What about the inhibition [7] of the same compound?
The inhibition was 91.5%.

What about the inhibition [8] of the same compound?
Its inhibition is 2.06%.

What about the inhibition [9] of the same compound?
Its inhibition is 76.6%.

And the inhibition [10]?
Its inhibition is 94.7%.

And the inhibition [11]?
The inhibition was 10.9%.

What about the inhibition [12] of the same compound?
The inhibition was 47%.

And the inhibition [13]?
The inhibition was 64.5%.

What about the inhibition [14] of the same compound?
The inhibition was 2.96%.

And the inhibition [15]?
The inhibition was 98.7%.

What about the inhibition [16] of the same compound?
Its inhibition is -4.86%.

What about the inhibition [17] of the same compound?
Its inhibition is 10.7%.

What about the inhibition [18] of the same compound?
The inhibition was -8.13%.
